# PubChem BioAssay
# The source made the active and inactive calls.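 The calls were made as follows, unless noted: active = GFP response above 150% of the DMSO level; inconclusive = fewer than 70 events counted for a yeast strain; inactive = the rest.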
# Legend:
# [1] = RPL19A-GFP modulators, yeast TOR pathway, confirmation, cell-based, S. cerevisiae, flow cytometry, cherry picks, mother/daughter gates (AID 2270;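 active = GFP response below 50% of the DMSO control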); settings: S. cerevisiae RPL19A-GFP strain, 3 h, at 10 µM, stronger effect = lower value, 100 = same GFP as DMSO wells
# [2] = LAP4-GFP expression modulators in yeast, confirmation, cell-based, cherry picks, flow cytometry, mother/daughter gates (AID 2271;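 active = GFP response above 150% of the DMSO control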;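 also: ratio of sample to DMSO plate mean so 100% equals DMSO level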); settings: S. cerevisiae LAP4-GFP strain, 3 h, at 10 µM, stronger effect = higher value, 100 means same as DMSO control
# Method in brief: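 System: GFP-fusion yeast strain | Input: Yeast cells seeded at OD600 of 0.2 | Technique: HT flow cytometry, GFP fluorescence channel | Read-out: % GFP response vs DMSO | Dosing: Single test-compound dose, 10 µM final | Controls: Positive rapamycin (400 ng/mL), negative DMSO | Times: 3 h treatment at 30 °C with rotation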
# [3] = modulators of MEP2-GFP levels in yeast, confirmation, S. cerevisiae, flow cytometry GFP, cherry picks (AID 2272;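 active = GFP response above 150% of the DMSO control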;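 also: ratio of well signal to plate DMSO mean so 100% equals DMSO level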); settings: S. cerevisiae MEP2-GFP strain, 3 h, at 10 µM, stronger effect = higher value
# [4] = AGP1-GFP expression modulators, hit retest, confirmation, cell-based, flow cytometry, S. cerevisiae, cherry picks (AID 2273);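 also: median GFP channel fluorescence over the whole cell population gate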; settings: S. cerevisiae AGP1-GFP strain, 3 h, at 10 µM
# [5] = modulators of CIT2-GFP expression in yeast, confirmation, S. cerevisiae, GFP fusion, cherry picks, mother/daughter gates (AID 2274); settings: S. cerevisiae CIT2-GFP strain, flow cytometry, 3 h, at 10 µM, stronger effect = higher value
# [6] = measured here: daughter cell gate
# [7] = measured here: mother cell gate
# [8] = measured here: daughter cell gate response
# [9] = measured here: mother cell gate response
SMILES,GFP response vs DMSO [1],"GFP response vs DMSO [1, 6] [%]","GFP response vs DMSO [1, 7] [%]",GFP response relative to DMSO [2],"GFP response relative to DMSO [2, 8] [%]","GFP response relative to DMSO [2, 9] [%]",GFP response vs DMSO [3],"GFP response, % of DMSO [4]","GFP response, % of DMSO [5]","GFP response, % of DMSO [5, 6] [%]","GFP response, % of DMSO [5, 7] [%]"
O=C(Nc1c2ccccc2nc2ccccc12)C(Cl)(Cl)Cl,91.7% (inactive),77.9,83.4,88.7% (inactive),87.3,94.1,98.8% (inactive),87.8% (inactive),95.9% (inactive),77.8,70.8
CC(=O)N(\C=C/C=C/C=C1\Sc2ccccc2C1=O)c1ccccc1,110% (inactive),106,108,153% (active),145,152,238% (active),112% (inactive),131% (inactive),128,131
COc1ccccc1OC(C)C(=O)Nc1ccccc1C(=O)NCC1CCCO1 (stereo not drawn),97% (inactive),95.2,97.2,97.7% (inactive),97.9,97.5,99.5% (inactive),103% (inactive),97.8% (inactive),98.3,96.8
CC(C)NC(=O)c1ccccc1-c1nc(-c2ccccc2Cl)no1,97.2% (inactive),96.7,98,107% (inactive),103,108,97.8% (inactive),98.5% (inactive),91.3% (inactive),93.2,90.2
COc1ccccc1-c1noc(-c2cc(OC)c(OC)c(OC)c2)n1,97.2% (inactive),96.4,96.3,103% (inactive),105,105,104% (inactive),99.2% (inactive),99.1% (inactive),96.5,98.7
Cc1cccn2c(=O)c(/C=C(\C#N)C(=O)NC3CCS(=O)(=O)C3)c(N3CCC(C(N)=O)CC3)nc12 (stereo not drawn),101% (inactive),98.6,102,98.2% (inactive),97.5,98.4,99% (inactive),89.7% (inactive),97.3% (inactive),97.4,96.8
O=C1C(=O)N(Cc2ccccc2)C(c2cccc(O)c2)/C1=C(\O)c1ccc2c(c1)OCCO2 (stereo not drawn),100% (inactive),100,100,95% (inactive),95.6,98.3,100% (inactive),95.2% (inactive),108% (inactive),106,109
N#C/C(=C\c1c(N2CCC(C(N)=O)CC2)nc2ccccn2c1=O)C(=O)NCc1ccco1,97.8% (inactive),98.8,97.6,101% (inactive),99.3,99.5,102% (inactive),99.3% (inactive),104% (inactive),102,101
